Assay results as given in PubChem BioAssay.
Calls of active or inactive are those of the source.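 The calls were made as follows, unless noted: active = current rise at least 3 SD above the untreated control mean in each of two repeat wells; inactive = the rest.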

Legend:
[1] = target: Potassium voltage-gated channel subfamily KQT member 1 (Homo sapiens) (UniProt P51787); assay: KCNQ1 activators by electrophysiology – IonWorks patch clamp, KCNQ1-CHO cells, orthogonal assay for KCNQ1 potentiator project, confirmation (AID 493184); conditions: automated patch clamp current, at 10 µM
Method in brief: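 assay system = KCNQ1-expressing CHO cells | medium = external bath solution at pH 7.4 | probe or stimulus = 2,000 ms depolarization, -90 to +40 mV | compound dosing = 10 µM final, single point | measured by = automated voltage clamp, amphotericin B perforated patch | measure = percent current increase versus pre-compound level | replication = duplicates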

[2] = target: Potassium voltage-gated channel subfamily E member 1 (Homo sapiens) + Potassium voltage-gated channel subfamily KQT member 1 (Homo sapiens) (UniProt P15382+P51787); assay: KCNQ1-E1 channel activation – thallium flux, CHO-K1 KCNQ1/E1 cells, selectivity assay for KCNQ1 potentiator project, confirmation (AID 493186;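 active = mean duplicate activation above the buffer control mean plus 5 SD of those controls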); conditions: FluxOR thallium flux, at 10 µM
Method in brief: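 Test system – CHO-K1 cells with KCNQ1/E1 · Measured by – FluxOR Tl+ flux fluorescence, kinetic read · Controls – buffer low control, R-L3 high control · Times – dye 90 min, compound 20 min, room temperature · Replication – duplicate wells per compound · Doses – one test concentration · Evaluation – fluorescence rise relative to baseline, as percent of R-L3 response above buffer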

Sequence of Potassium voltage-gated channel subfamily E member 1 (Homo sapiens) + Potassium voltage-gated channel subfamily KQT member 1 (Homo sapiens) (P51787 whole entry, looked up): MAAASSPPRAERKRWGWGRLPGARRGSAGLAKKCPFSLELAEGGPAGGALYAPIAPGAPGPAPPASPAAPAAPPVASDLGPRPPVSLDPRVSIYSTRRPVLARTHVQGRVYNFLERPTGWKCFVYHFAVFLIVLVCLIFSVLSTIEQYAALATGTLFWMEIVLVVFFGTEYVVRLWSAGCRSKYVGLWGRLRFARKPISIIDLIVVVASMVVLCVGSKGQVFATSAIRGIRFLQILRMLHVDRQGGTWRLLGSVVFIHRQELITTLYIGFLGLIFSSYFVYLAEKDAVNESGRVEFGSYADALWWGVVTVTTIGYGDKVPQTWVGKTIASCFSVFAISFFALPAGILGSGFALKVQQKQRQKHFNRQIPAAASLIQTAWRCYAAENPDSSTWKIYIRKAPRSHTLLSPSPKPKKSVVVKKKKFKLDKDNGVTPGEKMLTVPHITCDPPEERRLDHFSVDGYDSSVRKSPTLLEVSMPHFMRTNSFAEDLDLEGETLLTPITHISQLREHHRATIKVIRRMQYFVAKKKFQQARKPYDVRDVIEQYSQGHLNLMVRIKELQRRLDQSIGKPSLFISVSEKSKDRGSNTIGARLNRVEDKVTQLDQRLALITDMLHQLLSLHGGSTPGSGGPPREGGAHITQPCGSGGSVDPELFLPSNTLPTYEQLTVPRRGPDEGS
Sequence of Potassium voltage-gated channel subfamily KQT member 1 (Homo sapiens) (P51787 whole entry, looked up): as above

| Structure (SMILES) | outcome [1] | outcome [2] |
| --- | --- | --- |
| Cc1nn(-c2cc(C(F)(F)F)ccc2Cl)c2nc(C(Cl)(Cl)Cl)[nH]c(=O)c12 | inactive | – |
| Cc1ccc(C(=O)O)cc1N=Cc1cc(Br)cc(Br)c1O | inactive | – |
| O=C(Nc1ccnn1C1CCN(Cc2cc3ccccc3[nH]2)CC1)C1CCOC1 (configuration not stated) | inactive | – |
| COc1ccc(NS(=O)(=O)c2ccc3ccccc3c2)c2ncccc12 | inactive | – |
| CN(CCCNC(=O)CCCOc1cc(=O)n(C)c2ccccc12)Cc1ccccc1 | inactive | – |
| CCCCCCCCCC[n+]1cccc2c3ccccc3ccc21 | inactive | – |
| O=C(O)CCCN1C(=O)/C(=C\c2ccc(-c3nc4ccccc4s3)o2)SC1=S | inactive | inactive |
| COc1cc(C2(c3ccc(O)c(OC)c3)C(=O)Nc3c(C)cc(Br)cc32)ccc1O | inactive | – |
| CN(C)S(=O)(=O)N1CCC(CCCC2CCN(S(=O)(=O)N(C)C)CC2)CC1 | inactive | – |
| CCCc1nc2oc3c(NCCCN(C)C)ncnc3c2c2c1CCCC2 | inactive | – |
| O=C1C=CC(=O)N1CCNc1ncc(C(F)(F)F)cc1Cl | inactive | inactive |
| CCN(CC)c1ncnc2sc3c(c12)CCC3 | inactive | inactive |
| COc1cc(NC(=O)CSc2ncnc3sc4c(c23)CCC(C)C4)c(C(=O)O)cc1OC (configuration not stated) | inactive | – |
| Cc1cc(C)c2c(=O)n(CC(=O)Nc3cccc(Cl)c3C)sc2n1 | inactive | – |
| CCCCN(CC)CCCNC(=O)c1cc2cc3ccc(C)cc3nc2o1 | inactive | – |
| CC(C)NS(=O)(=O)c1ccc(NC(=O)C(C)Oc2ccc(C(=O)c3ccccc3)cc2)cc1 (configuration not stated) | inactive | inactive |
| Cc1ccc2c(c1)C1CN(C)CCC1N2C(=S)NC(=O)c1ccc(Br)cc1 (configuration not stated) | inactive | – |
| CN(C)CCCN(C(=O)CCc1ccccc1)c1nc2ccc(F)cc2s1 | inactive | – |
